Source: ChEMBL document CHEMBL1123371, “5-HT1 and 5-HT2 binding characteristics of some quipazine analogues” (J Med Chem, 1986)
Activity calls are given as the source filed them. The rule behind the calls is not given here.

Tests used:
[1] = tested on: Rattus norvegicus; test: Stimulus generalization studies in TFMPP trained animals and the number of animals responding /number to receive dose of drug was determined at dose of 0.5 mg/kg; 6/6; assay type: functional
How it was run: (§1)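 Male Sprague-Dawley rats (n = 6) trained to discriminate 0.5 mg/kg TFMPP HCl from saline on a two-lever operant task, VI 15-s food reward. Challenge doses were given ip in random order 15 min before a 2.5-min extinction test, with at least three training sessions between tests. Fewer than five total responses was scored as disruption.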

[2] = tested on: Rattus norvegicus; test: Compound was evaluated in stimulus generalization test using animals trained to discriminate TFMPP from saline, and the drug appropriate responding at dose of 0.5 mg/kg; assay type: functional; how it was run: as §1
[3] = tested on: Rattus norvegicus; test: Compound was evaluated in stimulus generalization test using animals trained to discriminate TFMPP from saline, and the mean responses per min at dose of 0.5 mg/kg; assay type: functional; how it was run: as §1
[4] = Displacement of [3H]5-HT from 5-hydroxytryptamine 1 receptor of rat cortical membrane homogenates
[5] = tested on: Rattus norvegicus; test: Compound was evaluated in stimulus generalization test using animals trained to discriminate DOM from saline, and the drug appropriate responding at dose of 0.05 mg/kg; assay type: functional
How it was run: (§2)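 Male Sprague-Dawley rats (n = 10) trained to discriminate 1.0 mg/kg DOM HCl from saline on a two-lever operant task, VI 15-s food reinforcement. Test doses were given ip in random order, 15 min pre-session, with at least three training sessions between tests. Responding was scored in a 2.5-min extinction session. Rats with fewer than five total responses were counted as disrupted.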

[6] = tested on: Rattus norvegicus; test: Compound was evaluated in stimulus generalization test using animals trained to discriminate DOM from saline, and the drug appropriate responding at dose of 0.1 mg/kg; assay type: functional; how it was run: as §2
[7] = tested on: Rattus norvegicus; test: Compound was evaluated in stimulus generalization test using animals trained to discriminate DOM from saline, and the drug appropriate responding at dose of 0.5 mg/kg; Not responding; assay type: functional, organism-based; design: dose 0.5 mg/kg; how it was run: as §2
[8] = tested on: Rattus norvegicus; test: Compound was evaluated in stimulus generalization test using animals trained to discriminate DOM from saline, and the drug appropriate responding at dose of 2.0 mg/kg; Not responding; assay type: functional, organism-based; design: dose 2 mg/kg; how it was run: as §2
[9] = tested on: Rattus norvegicus; test: Compound was evaluated in stimulus generalization test using animals trained to discriminate DOM from saline, and the mean responses per min at dose of 0.05 mg/kg; assay type: functional; how it was run: as §2
[10] = tested on: Rattus norvegicus; test: Compound was evaluated in stimulus generalization test using animals trained to discriminate DOM from saline, and the mean responses per min at dose of 0.1 mg/kg; assay type: functional; how it was run: as §2
[11] = target: Serotonin 2 (5-HT2) receptor (Rattus norvegicus, UniProt P30994+P08909+P14842); test: Displacement of [3H]ketanserin from 5-hydroxytryptamine 2 receptor of rat cortical membrane homogenates
[12] = tested on: Rattus norvegicus; test: Compound was evaluated in stimulus generalization test using animals trained to discriminate DOM from saline, and the drug appropriate responding at dose of 0.3 mg/kg; Not responding; assay type: functional, organism-based; design: dose 0.3 mg/kg; how it was run: as §2
[13] = tested on: Rattus norvegicus; test: Stimulus generalization studies in TFMPP trained animals and the number of animals responding /number to receive dose of drug was determined at dose of 0.5 mg/kg; 3/3; assay type: functional; how it was run: as §1
[14] = tested on: Rattus norvegicus; test: Stimulus generalization studies in TFMPP trained animals and the number of animals responding /number to receive dose of drug was determined at dose of 1 mg/kg; 3/4; assay type: functional; how it was run: as §1
[15] = tested on: Rattus norvegicus; test: Stimulus generalization studies in TFMPP trained animals and the number of animals responding /number to receive dose of drug was determined at dose of 2.5 mg/kg; 5/5; assay type: functional; how it was run: as §1
[16] = tested on: Rattus norvegicus; test: Compound was evaluated in stimulus generalization studies in DOM trained animals and the number of animals responding /number to receive dose of drug at dose of 3.0 mg/kg; 1/4; assay type: functional; how it was run: as §2
[17] = tested on: Rattus norvegicus; test: Compound was evaluated in stimulus generalization studies in DOM trained animals and the number of animals responding /number to receive dose of drug at dose of 0.5 mg/kg; 3/3; assay type: functional; how it was run: as §2
[18] = tested on: Rattus norvegicus; test: Compound was evaluated in stimulus generalization studies in DOM trained animals and the number of animals responding /number to receive dose of drug at dose of 2.2 mg/kg; 2/5; assay type: functional; how it was run: as §2
[19] = tested on: Rattus norvegicus; test: Compound was evaluated in stimulus generalization studies in DOM trained animals and the number of animals responding /number to receive dose of drug at dose of 2.5 mg/kg; 3/6; assay type: functional; how it was run: as §2
[20] = tested on: Rattus norvegicus; test: Compound was evaluated in stimulus generalization studies in DOM trained animals and the number of animals responding /number to receive dose of drug at dose of 2.7 mg/kg; 1/4; assay type: functional; how it was run: as §2
[21] = tested on: Rattus norvegicus; test: Compound was evaluated in stimulus generalization studies in DOM trained animals and the number of animals responding /number ot receive dose of drug at dose of 2.0 mg/kg; 3/4; assay type: functional; how it was run: as §2
[22] = species: Rattus norvegicus; test: Compound was tested for the doses at which the animals would be expected to make approximately 50% of their responses on the DOM-appropriate lever; assay type: functional
How it was run: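 DOM-trained rats (1.0 mg/kg DOM HCl vs saline, two-lever, VI 15 s, food) were given ip doses 15 min before a 2.5-min extinction session. Where >80% of responses fell on the DOM lever (generalization), the dose expected to give about 50% DOM-lever responding was calculated from dose–response data and reported with 95% confidence limits.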

[23] = tested on: Rattus norvegicus; test: Compound was evaluated in tests of stimulus generalization using animals trained to discriminate DOM from saline, and the drug appropriate responding at dose of 0.5 mg/kg; assay type: functional; how it was run: as §2
[24] = tested on: Rattus norvegicus; test: Compound was evaluated in tests of stimulus generalization using animals trained to discriminate DOM from saline, and the drug appropriate responding at dose of 2.0 mg/kg; assay type: functional; how it was run: as §2
[25] = tested on: Rattus norvegicus; test: Compound was evaluated in tests of stimulus generalization using animals trained to discriminate DOM from saline, and the drug appropriate responding at dose of 2.2 mg/kg; Not responding; assay type: functional, organism-based; design: dose 2.2 mg/kg; how it was run: as §2
[26] = tested on: Rattus norvegicus; test: Compound was evaluated in tests of stimulus generalization using animals trained to discriminate DOM from saline, and the drug appropriate responding at dose of 2.5 mg/kg; assay type: functional; how it was run: as §2
[27] = tested on: Rattus norvegicus; test: Compound was evaluated in tests of stimulus generalization using animals trained to discriminate DOM from saline, and the drug appropriate responding at dose of 2.7 mg/kg; Not responding; assay type: functional, organism-based; design: dose 2.7 mg/kg; how it was run: as §2
[28] = tested on: Rattus norvegicus; test: Compound was evaluated in tests of stimulus generalization using animals trained to discriminate DOM from saline, and the drug appropriate responding at dose of 3.0 mg/kg; Not responding; assay type: functional, organism-based; design: dose 3 mg/kg; how it was run: as §2
[29] = tested on: Rattus norvegicus; test: Compound was evaluated in stimulus generalization test using animals trained to discriminate TFMPP from saline, and the drug appropriate responding at dose of 1.0 mg/kg; assay type: functional; how it was run: as §1
[30] = tested on: Rattus norvegicus; test: Compound was evaluated in stimulus generalization test using animals trained to discriminate TFMPP from saline, and the drug appropriate responding at dose of 2.5 mg/kg; assay type: functional; how it was run: as §1
[31] = tested on: Rattus norvegicus; test: Compound was evaluated in tests of stimulus generalization using animals trained to discriminate DOM from saline, and the mean responses per min at dose of 2.5 mg/kg; assay type: functional; how it was run: as §2
[32] = tested on: Rattus norvegicus; test: Compound was evaluated in stimulus generalization test using animals trained to discriminate TFMPP from saline, and the mean responses per min at dose of 1.0 mg/kg; assay type: functional; how it was run: as §1
[33] = tested on: Rattus norvegicus; test: Compound was evaluated in stimulus generalization test using animals trained to discriminate TFMPP from saline, and the mean responses per min at dose of 2.5 mg/kg; assay type: functional; how it was run: as §1
[34] = tested on: Rattus norvegicus; test: Compound was evaluated in tests of stimulus generalization using animals trained to discriminate DOM from saline, and the mean responses per min at dose of 0.5 mg/kg; assay type: functional; how it was run: as §2
[35] = tested on: Rattus norvegicus; test: Compound was evaluated in tests of stimulus generalization using animals trained to discriminate DOM from saline, and the mean responses per min at dose of 2.0 mg/kg; assay type: functional; how it was run: as §2

In the case of `FC(F)(F)c1cccc(N2CCNCC2)c1`, the Activity [1] is reported as 6, the Drug responding [2] is reported as 92% and the Mean response/min [3] is reported as 18.2.
Work on `c1ccc(N2CCNCC2)cc1` [PHENYLPIPERAZINE] yielded a Ki [4] of 135 nM, a Drug responding [5] of 7% and a Drug responding [6] of 8%. The Drug responding [7] was “inactive”, the Drug responding [8] was “inactive” and the Mean response/min [9] was 13.1. For the same compound, the Mean response/min [10] was 11.9, the Ki [11] was 2100 nM and the Drug responding [12] was “inactive”.
`c1ccc2c(N3CCNCC3)cccc2c1` gave a Ki [4] of 5 nM, an Activity [13] of 3 and an Activity [14] of 3. It also gave an Activity [15] of 5, an Activity [16] of 1 and an Activity [17] of 3. The Activity [18] was 2, the Activity [19] was 3 and the Activity [20] was 1. The Activity [21] was 3, the ED50 [22] was 1 mg/kg and the Drug responding [23] was 14%. The Drug responding [24] was 7%, the Drug responding [25] was “inactive” and the Drug responding [26] was 37%. The Drug responding [27] was “inactive”, the Drug responding [28] was “inactive” and the Drug responding [2] was 15%. The Drug responding [29] was 41%, the Drug responding [30] was 96% and the Mean response/min [31] was 2.6. For the same compound, the Mean response/min [3] was 19.1, the Mean response/min [32] was 17.3 and the Mean response/min [33] was 16.4. It also gave a Mean response/min [34] of 18, a Mean response/min [35] of 8.8 and a Ki [11] of 18 nM.
Compound `c1ccc2nc(N3CCCCC3)ccc2c1` has a Ki [4] greater than 100000 nM and a Ki [11] greater than 150000 nM.
